{"data": "Measurements collected from several papers", "CDK9": "Cyclin-dependent kinase 9 (CDK9, Homo sapiens, UniProt P50750)", "CDK9 with cyclin T1": "Cyclin-dependent kinase 9, with cyclin T1 (CDK9, Homo sapiens, UniProt P50750)", "note": "Protocols differ between the studies behind these lines."}
{"SMILES": "COc1ncccc1-c1cnn2ccc(N3CCN(C(=O)OC(C)C)CC3)nc12", "target": "CDK9", "assay": "binding, competition with immobilised ligand", "setting": "1 µM", "measurement": "remaining binding", "result": "93%"}
{"SMILES": "O=c1[nH]c2ccccc2n1C1CCN(Cc2ccc(-c3[nH]c4cc5ncnc5cc4nc3-c3ccccc3)cc2)CC1", "target": "Cyclin-dependent kinase 9, with cyclin K (CDK9, Homo sapiens, UniProt P50750)", "assay": "cell-free assay", "setting": "0.5 µM", "measurement": "remaining signal", "result": "108%"}
{"SMILES": "Nc1ncc(-c2nc(N3CCOCC3)nc(N3CCOCC3)n2)c(C(F)F)n1", "target": "CDK9", "assay": "binding, competition with immobilised ligand", "setting": "10 µM", "measurement": "remaining binding", "result": "99%"}
{"SMILES": "Cn1cc(-c2cccc(N3CCc4c(sc5c4CC(C)(C)C5)C3=O)c2CO)cc(Nc2ccncn2)c1=O", "target": "CDK9 with cyclin T1", "assay": "enzyme activity, inhibitor", "setting": "1 µM", "measurement": "inhibition", "result": "11%"}
{"SMILES": "Cn1cncc1[C@](O)(COc1ccc(C#N)cc1-c1ccc(OC(F)(F)F)cc1)c1ccc(C#N)cc1", "target": "CDK9", "assay": "cell-free assay, competition with immobilised ligand", "setting": "1 µM", "measurement": "remaining binding", "result": "100%"}
{"SMILES": "Cc1nn(C)cc1-c1nc2c(N3CCN(Cc4ccc(Cl)cc4)CC3)c(Cl)cnc2[nH]1", "target": "CDK9", "assay": "binding, competition with immobilised ligand", "setting": "1 µM", "measurement": "remaining binding", "result": "100%"}
{"SMILES": "N#CC1(c2ccccn2)CCN(Cc2cc(C(=O)O)c(=O)n3ccccc23)CC1", "target": "CDK9", "assay": "cell-free assay, competition with immobilised ligand", "setting": "1 µM", "measurement": "remaining binding", "result": "99%"}
{"SMILES": "C#Cc1n[nH]c2c(-c3cn(C(C)c4ccccn4)c(=O)[nH]c3=O)cc(F)cc12 (centres unmarked)", "target": "CDK9 with cyclin T1", "assay": "enzyme activity, inhibitor", "setting": "1 µM", "measurement": "inhibition", "result": "20.9%"}
